The source of these data is ChEMBL document CHEMBL3616433, “Synthesis and anti-cancer potential of the positional isomers of NOSH-aspirin (NBS-1120) a dual nitric oxide and hydrogen sulfide releasing hybrid” (Bioorg Med Chem Lett, 2015).

Activity calls are given as the source filed them. No cut-off for these calls is given here.

For assay [1], the system named is HT-29. Put plainly: Cytotoxicity against human HT-29 cells assessed as growth inhibition after 24 hrs by MTT assay. Type of assay: functional, cell-based. To be noted: HT-29, 24 h. Summed up:
(§1)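 Cells grown in RPMI 1640 with 10% FBS, penicillin/streptomycin, at 37°C and 5% CO2. Compounds came from 100 mM DMSO stocks, with final DMSO 1% in all media. Growth was read by colorimetric MTT kit after 24 h. IC50 came from dose-response curves. Mean ± SEM of three to five experiments, each in triplicate.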

The test system of the next assay is HCT-15. Description: Cytotoxicity against human HCT15 cells assessed as growth inhibition after 24 hrs by MTT assay. Type of assay: functional, cell-based. To be noted: HCT-15, 24 h. Summed up:
as §1

Assay [2] relates to HT-29. Description: Cytotoxicity against human HT-29 cells assessed as reduction in PCNA expression at 50 to 500 nM after 24 hrs by ELISA relative to vehicle treated control. Type of assay: functional, cell-based. Summed up: (§2)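 HT-29 cells (1×10^6 cells/mL) exposed to a range of concentrations for 24 h. PCNA antigen was quantified by ELISA kit per the manufacturer's protocol and expressed as % of vehicle-treated cells. Mean ± SEM of 3 experiments run in duplicate; ANOVA with Tukey's test.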
A general note: ELISA stands for enzyme-linked immunosorbent assay.

Assay [3] has as its system HT-29. Put plainly: Induction of ROS generation in human HT-29 cells assessed as increase in intracellular peroxide level at 250 nM after 1 hr using DCFDA staining by flow cytometry relative to control. Type of assay: functional. The method in brief: (§3)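 Plate HT-29 cells at 0.3×10^6/well for 24 h, then treat 1 h. Trypsinize, wash in PBS, and incubate with DCFDA (10 µM) 30 min at 37°C in the dark. Read fluorescence by flow cytometry as fold over basal. Mean ± SEM of three independent experiments.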
(A flow cytometer gives signals particle by particle.)

Assay [4] relates to HT-29. Description: Cell cycle arrest in human HT-29 cells assessed as accumulation at G0/G1 phase at 1 to 2 times IC50 after 24 hrs using propidium iodide by flow cytometry. Type of assay: functional, cell-based. The method in brief:
(§4)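 HT-29 cells (0.5×10^6) treated 24 h, then trypsinized, fixed in 70% ethanol (10 min, −20°C), held in PBS/1% FBS/0.5% NP-40 on ice 5 min, and stained with propidium iodide 40 µg/mL plus RNase IIA 200 µg/mL. Flow cytometry within 30 min, >10,000 events per subset. Phase percentages were taken from DNA-content histograms. Representative of two experiments agreeing within 10%.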

Assay [5] has as its system HT-29. Put plainly: Induction of apoptosis in human HT-29 cells assessed as early apoptotic cells at 50 to 500 nM after 24 hrs using annexin-V staining by flow cytometry relative to control. Type of assay: functional, cell-based. The method in brief:
(§5)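 HT-29 cells (0.5×10^6 cells/mL) treated 24 h, washed, and resuspended in Annexin binding buffer (HEPES pH 7.4, NaCl, CaCl2). They were stained with Annexin V-FITC (final 0.5 µg/mL) and propidium iodide (final 20 µg/mL) for 5–15 min at room temperature in the dark, then analysed by flow cytometry for early apoptotic cells. Mean ± SEM of 3 experiments in duplicate.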

Assay [6] relates to HT-29. Put plainly: Cell cycle arrest in human HT-29 cells assessed as accumulation at G0/G1 phase at 1 to 2 times IC50 after 24 hrs using propidium iodide by flow cytometry.
For assay [7], the system named is HT-29. Description: Induction of ROS generation in human HT-29 cells assessed as increase in intracellular superoxide anion level at 250 nM after 1 hr using DHE staining by flow cytometry relative to control. In kind it is functional. The method in brief: (§6)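 HT-29 cells (0.3×10^6/well) plated for 24 h, then treated 1 h. They were trypsinized, PBS-washed, and loaded with dihydroethidium (5 µM) for 30 min at 37°C in the dark. Superoxide fluorescence was measured by flow cytometry relative to basal. Mean ± SEM of three independent experiments.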

The subject of assay [8] is HT-29. Description: Cell cycle arrest in human HT-29 cells assessed as accumulation at S phase at 1 to 2 times IC50 after 24 hrs using propidium iodide by flow cytometry. In kind it is functional, cell-based. Summed up:
as §4

The subject of assay [9] is HT-29. Description: Cell cycle arrest in human HT-29 cells assessed as reduction in S phase at 100 nM after 24 hrs using propidium iodide by flow cytometry (reference value: 31.9%). In kind it is functional. On the set-up: scale not given: the % may be the effect or the level left. Summed up: as §4
Assay [10] concerns HT-29. Put plainly: Cytotoxicity against human HT-29 cells assessed as reduction in PCNA expression after 24 hrs by ELISA. Type of assay: functional, cell-based. The method in brief: as §2
Assay [11] relates to HT-29. Description: Cell cycle arrest in human HT-29 cells assessed as accumulation at G0/G1 phase at 100 nM after 24 hrs using propidium iodide by flow cytometry (reference value: 39.6%). Type of assay: functional. Summed up: as §4
Assay [12] deals with HT-29. Put plainly: Induction of apoptosis in human HT-29 cells assessed as early apoptotic cells at 100 nM after 24 hrs using annexin-V staining by flow cytometry relative to control. In kind it is functional. Summed up: as §5
Assay [13] relates to HT-29. Put plainly: Cell cycle arrest in human HT-29 cells assessed as reduction in S phase at 50 nM after 24 hrs using propidium iodide by flow cytometry (reference value: 31.9%). In kind it is functional. Also noted: scale not given: the % may be the effect or the level left. The method in brief:
as §4

The subject of assay [14] is HT-29. Put plainly: Induction of apoptosis in human HT-29 cells assessed as early apoptotic cells at 10 nM after 24 hrs using annexin-V staining by flow cytometry relative to control. Type of assay: functional. The method in brief:
as §5

Assay [15] deals with HT-29. Description: Induction of ROS generation in human HT-29 cells assessed as increase in intracellular peroxide level at 50 nM after 1 hr using DCFDA staining by flow cytometry relative to control. Type of assay: functional. Summed up:
as §3

Assay [16] deals with HT-29. Put plainly: Cell cycle arrest in human HT-29 cells assessed as reduction in G2/M phase at 100 nM after 24 hrs using propidium iodide by flow cytometry (reference value: 28.5%). On the set-up: scale not given: the % may be the effect or the level left. In kind it is functional. Summed up:
as §4

Assay [17] concerns HT-29. Put plainly: Cytotoxicity against human HT-29 cells assessed as reduction in PCNA expression at 100 nM after 24 hrs by ELISA relative to vehicle treated control. Type of assay: functional. On the set-up: scale not given: the % may be the effect or the level left. The method in brief: as §2
For assay [18], the system named is HT-29. Put plainly: Cell cycle arrest in human HT-29 cells assessed as reduction in G2/M phase at 50 nM after 24 hrs using propidium iodide by flow cytometry (reference value: 28.5%). In kind it is functional. On the set-up: scale not given: the % may be the effect or the level left. The method in brief:
as §4

Assay [19] has as its system HT-29. Description: Cytotoxicity against human HT-29 cells assessed as reduction in PCNA expression at 10 nM after 24 hrs by ELISA relative to vehicle treated control. Type of assay: functional. On the set-up: scale not given: the % may be the effect or the level left. Summed up:
as §2

Assay [20] has as its system HT-29. Description: Cytotoxicity against human HT-29 cells assessed as reduction in PCNA expression at 50 nM after 24 hrs by ELISA relative to vehicle treated control. In kind it is functional. On the set-up: scale not given: the % may be the effect or the level left. Summed up: as §2
Assay [21] has as its system HT-29. Description: Induction of apoptosis in human HT-29 cells assessed as early apoptotic cells at 50 nM after 24 hrs using annexin-V staining by flow cytometry relative to control. Type of assay: functional. The method in brief: as §5
Assay [22] concerns HT-29. Description: Induction of apoptosis in human HT-29 cells assessed as early apoptotic cells at 25 nM after 24 hrs using annexin-V staining by flow cytometry relative to control. Type of assay: functional. The method in brief:
as §5

Assay [23] concerns HT-29. Description: Cytotoxicity against human HT-29 cells assessed as reduction in PCNA expression at 25 nM after 24 hrs by ELISA relative to vehicle treated control. Type of assay: functional. Also noted: scale not given: the % may be the effect or the level left. Summed up:
as §2

Assay [24] concerns HT-29. Description: Cell cycle arrest in human HT-29 cells assessed as accumulation at G0/G1 phase at 50 nM after 24 hrs using propidium iodide by flow cytometry (reference value: 39.6%). In kind it is functional. Summed up:
as §4

The test system of assay [25] is HT-29. Description: Induction of ROS generation in human HT-29 cells assessed as increase in intracellular superoxide anion level at 50 nM after 1 hr using DHE staining by flow cytometry relative to control.
Assay [26] has as its system HT-29. Description: Induction of apoptosis in human HT-29 cells assessed as early apoptotic cells at 100 to 1000 nM after 24 hrs using annexin-V staining by flow cytometry relative to control. Type of assay: functional, cell-based. The method in brief:
as §5

Assay [27] has as its system HT-29. Put plainly: Cell cycle arrest in human HT-29 cells assessed as accumulation at G2/M phase at 1 to 2 times IC50 after 24 hrs using propidium iodide by flow cytometry. In kind it is functional, cell-based. To be noted: in the assay text read “G0/G1 phase” for “G2/M phase”. Summed up:
as §4

Assay [28] concerns HT-29. Description: Induction of ROS generation in human HT-29 cells assessed as increase in intracellular peroxide level at 500 nM after 1 hr using DCFDA staining by flow cytometry relative to control. Type of assay: functional. The method in brief: as §3
The test system of assay [29] is HT-29. Description: Cytotoxicity against human HT-29 cells assessed as reduction in PCNA expression at 100 to 1000 nM after 24 hrs by ELISA relative to vehicle treated control. In kind it is functional, cell-based. Summed up:
as §2

For assay [30], the system named is HT-29. Description: Induction of ROS generation in human HT-29 cells assessed as increase in intracellular superoxide anion level at 500 nM after 1 hr using DHE staining by flow cytometry relative to control. Type of assay: functional. Summed up:
as §6

The term IC50 denotes the concentration that gives 50% inhibition. On to `O=C(CCCO[N+](=O)[O-])Oc1ccc(C(=O)Oc2ccc(-c3cc(=S)ss3)cc2)cc1Cl`, for which the IC50 was 0.06 µM in the assay with HT-29 [1] and 0.33 µM with HCT-15.

On to `COc1ccc(C(=O)Oc2ccc(-c3cc(=S)ss3)cc2)cc1OC(=O)CCCO[N+](=O)[O-]`, for which the figures for the half-inhibitory concentration (IC50) in the assay on HT-29 [1] and in the assay with HCT-15 were 0.43 µM and 0.33 µM, respectively.

Regarding `O=C(CCCO[N+](=O)[O-])Oc1cccc(C(=O)Oc2ccc(-c3cc(=S)ss3)cc2)c1`, the outcome in the assay on HT-29 [2], in the assay on HT-29 [4], with HT-29 [5], in the assay with HT-29 [6] and with HT-29 [8] was Active. The results for the “fold change (FC)” value in the assay on HT-29 [3] and with HT-29 [7] were 15 and 21, respectively. Also, the half-maximal inhibitory concentration (IC50) came to 0.22 µM in the assay on HT-29 [1] and 0.11 µM with HCT-15.

On to `O=C(CCCO[N+](=O)[O-])Oc1ccccc1C(=O)Oc1ccc(-c2cc(=S)ss2)cc1`, for which the Activity in the assay with HT-29 [9] was 18.2%; in the assay on HT-29 [10], “Dose-dependent effect”; in the assay with HT-29 [11] it was 71.9%; in the assay with HT-29 [12] it was 78%; in the assay on HT-29 [13] it was 26.1%; with HT-29 [14], 15%. In addition, the Activity is listed as 9.9% in the assay with HT-29 [16]; 20% in the assay on HT-29 [17]; 20.3% with HT-29 [18]; 80% in the assay on HT-29 [19]; 48% in the assay on HT-29 [20]; 65% in the assay on HT-29 [21]. Further, the Activity in the assay with HT-29 [22] is on record as 35%; in the assay with HT-29 [23], 65%; with HT-29 [24], 53.6%. The entries for the “fold change (FC)” value with HT-29 [15] and in the assay on HT-29 [25] were 16 and 18, respectively. Moreover, the IC50 in the assay with HCT-15 turned out to be 0.057 µM.

In the case of `O=C(CCCO[N+](=O)[O-])Oc1ccc(Cl)cc1C(=O)Oc1ccc(-c2cc(=S)ss2)cc1`, the IC50 in the assay with HT-29 [1] turned out to be 0.4 µM; in the assay with HCT-15 it was 0.17 µM.

As for `COc1ccc(OC(=O)CCCO[N+](=O)[O-])c(C(=O)Oc2ccc(-c3cc(=S)ss3)cc2)c1`, the IC50 worked out at 0.2 µM in the assay with HT-29 [1] and 0.38 µM with HCT-15.

As for `COc1cc(C(=O)Oc2ccc(-c3cc(=S)ss3)cc2)ccc1OC(=O)CCCO[N+](=O)[O-]`, the IC50 was 0.13 µM in the assay on HT-29 [1] and 0.22 µM in the assay with HCT-15.

For `O=C(CCCO[N+](=O)[O-])Oc1cccc(C(=O)Oc2ccc(-c3cc(=S)ss3)cc2)c1Cl`, the figures for the half-inhibitory concentration (IC50) in the assay on HT-29 [1] and in the assay on HCT-15 were 0.21 µM and 0.14 µM, respectively.

As to `O=C(CCCO[N+](=O)[O-])Oc1ccc(C(=O)Oc2ccc(-c3cc(=S)ss3)cc2)cc1`, the result in the assay on HT-29 [4], in the assay with HT-29 [26], with HT-29 [27], with HT-29 [29] and in the assay on HT-29 [8] was Active. The IC50 is 0.45 µM in the assay with HT-29 [1] and 0.38 µM in the assay on HCT-15. Also, the “fold change (FC)” value in the assay on HT-29 [28] was determined as 11; with HT-29 [30] it was 10.

With `CC(=O)Oc1ccccc1C(=O)O` [ASPIRIN], the IC50 in the assay with HT-29 [1] and in the assay with HCT-15 was above 5000 µM throughout.
